In ChEMBL document CHEMBL5344432, “Identification of a Dual Autophagy and REV-ERB Inhibitor with in Vivo Anticancer Efficacy” (J Med Chem, 2024):
Calls of active or inactive are those of the source. The calls are words filed in the database; no cut-off is given here.

Experiments:
[1] = Inhibition of REV-ERBbeta (unknown origin) transcription expressed in HEK293 cells incubated for 24 hrs by gaussia luciferase based assay; type: cell-based; settings: Homo sapiens, HEK293, 24 h
Outline: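 HEK-293 cells cotransfected with REV-ERBβ and a luciferase reporter driven by two repeats of a REV-ERB response element (RevRE) consensus, then treated across a concentration range. Luciferase activity is expressed as fold of DMSO vehicle, mean ± SEM, n = 6, and EC50 is taken from the concentration-response curve. A parallel reporter carrying a mutated RevRE served as a specificity control.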

[2] = Cytotoxicity against human OMM-1 cells; type: functional
Outline: (§1)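 Human cancer lines (A375, MDA-MB-231, OMM-1, UPMM-2, CAPAN-2, HepG2, HT-29, HCT116) treated up to 30 μM. CC50 derived from concentration–response viability plots. Mean ± SEM, n ≥ 6. Two-tailed unpaired t test used between compounds.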

Mus musculus = assay: In vivo inhibition of REV-ERB in human A375 cells xenografted in NMRI-Foxn1nu mouse assessed as increase in BMAL1 gene expression at 30 mg/kg, ip administered for 2 days and measured after 48 hrs
[3] = Tolerability in CD1 mouse assessed as change in food intake at 69 micromol/kg, ip administered as 3 days on and 2 days off schedule and measured after 15 days; type: toxicity, organism-based; settings: in vivo, 360 h, dose 69 µmol/kg, time 15 day
Outline: (§2)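 Female CD1 mice given 69 μmol/kg (31 mg/kg) ip, 3 days daily then 2 days off, or saline. Body weight, food intake and water intake monitored daily for 15 days. Weight expressed relative to the day before treatment (100%). Mean ± SEM, n = 3.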

[4] = Metabolic stability in rat liver microsomes assessed as half life preincubated for 15 mins followed by NADPH addition and measured after 1 to 2 hrs by LC-MS/MS analysis; type: ADME, Microsome; settings: liver microsomes, time 75-135 min
Outline: (§3)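 Microsomal stability assessed in mouse, human, rat or dog liver microsomes with NADPH cofactor. Half-life and percent parent remaining at 60 and 120 min reported. Mean of at least two independent experiments, each in two technical replicates.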

[5] = Cytotoxicity against human UPMM-2 cells; type: functional; outline: as §1
HEK293 = assay: Inhibition of REV-ERBbeta (unknown origin) transcription expressed in HEK293 cells harboring mutated RevRE incubated for 24 hrs by gaussia luciferase based assay; type: cell-based; settings: Homo sapiens
Outline: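 HEK-293 cells cotransfected with REV-ERBβ and a luciferase reporter bearing a mutated RevRE that REV-ERB cannot bind. Luciferase activity expressed as fold over DMSO vehicle. Mean ± SEM, n = 6.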

[6] = Metabolic stability in human liver microsomes assessed as parent compound remaining preincubated for 15 mins followed by UDPGA addition and measured after 2 hrs by LC-MS/MS analysis; type: ADME, Microsome; settings: time 135 min, read-out: Stability
Outline: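 Mouse and human liver microsomes incubated with UDPGA cofactor. Half-life and percent parent remaining at 120 min reported. Mean of at least two independent experiments, each in two technical replicates.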

HepG2 = assay: Cytotoxicity against human HepG2 cells; type: functional; outline: as §1
[7] = Tolerability in CD1 mouse assessed as change in body weight at 69 micromol/kg, ip administered as 3 days on and 2 days off schedule and measured after 15 days; type: toxicity, organism-based; settings: in vivo, 360 h, dose 69 µmol/kg, time 15 day; outline: as §2
A-375 [8] = assay: Antitumor activity against human A-375 cells xenografted in NMRI-Foxn1nu mouse assessed as tumor growth inhibition at 30 mg/kg, ip administered as 3 days on and 2 days off schedule and measured after 15 days; type: functional; settings: A-375, 360 h, time 15 day, read-out: TGI
Outline: (§4)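 Female NMRI-Foxn1nu mice with subcutaneous A375 flank tumors, grouped by matched tumor volume. Dosing: 30 mg/kg ip or saline, 3 days daily then 2 days off. Tumors measured by digital caliper until day 15. Excised tumors then sized as (W × D × L)/2 and weighed. n = 8; Mann–Whitney two-tailed test for the excised endpoints.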

[9] = Aqueous kinetic solubility of the compound in PBS at pH 7.4 at 250 uM incubated for 24 hrs by UPLC/MS analysis; type: physicochemical; settings: read-out: Kinetic_solubility
Outline: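 Kinetic solubility measured in phosphate-buffered saline, pH 7.4. Mean of at least two independent experiments, each run in two technical replicates.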

[10] = Tolerability in CD1 mouse assessed as lethargy at 138 micromol/kg, ip; type: toxicity; settings: in vivo, dose 138 µmol/kg
Outline: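 Female CD1 mice given daily ip injections at 138 μmol/kg (62 mg/kg). Animals observed for arched backs and lethargy.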

MDA-MB-231 = assay: Cytotoxicity against human MDA-MB-231 cells; type: functional; outline: as §1
BT-474 [11] = assay: Cytotoxicity against human BT-474 cells; type: functional
Outline: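 BT-474 breast cancer cells and nontumorigenic HMECs treated 48 h with concentrations up to 30 μM. CC50 derived from concentration–response viability plots. Values >30 μM assigned when viability fell by less than 50% of vehicle at 30 μM. Mean ± SEM, n ≥ 3.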

[12] = Metabolic stability in dog liver microsomes assessed as parent compound remaining preincubated for 15 mins followed by NADPH addition and measured after 1 to 2 hrs by LC-MS/MS analysis; type: ADME, Canis lupus familiaris, Microsome; settings: time 75-135 min; outline: as §3
Capan-2 = assay: Cytotoxicity against human Capan-2 cells; type: functional; outline: as §1
[13] = Volume of distribution in CD1 mouse at 10 mg/kg, ip measured upto 24 hrs; type: ADME, organism-based; settings: in vivo
Outline: (§5)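 Female CD1 mice given a single 10 mg/kg ip dose. Plasma concentration–time profile analyzed by noncompartmental analysis for half-life and volume of distribution. A two-compartment model was also fitted.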

HCT-116 = assay: Cytotoxicity against human HCT-116 cells; type: functional; outline: as §1
[14] = Toxicity in NMRI-Foxn1nu mouse xenografted with human A-375 cells assessed as reduction in body weight at 30 mg/kg, ip administered as 3 days on and 2 days off schedule and measured after 15 days; type: organism-based; settings: in vivo, 360 h, time 15 day
Outline: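 A375 xenograft-bearing female NMRI-Foxn1nu mice received 30 mg/kg ip or saline on a 3-days-on/2-days-off schedule. Body weight recorded daily to day 15, expressed relative to weight on the day before treatment (set to 100%). n = 8.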

A-375 [15] = assay: Antitumor activity against human A-375 cells xenografted in NMRI-Foxn1nu mouse assessed as reduction in tumor volume at 30 mg/kg, ip administered as 3 days on and 2 days off schedule and measured after 15 days; type: functional; parameters: scale not given: the % may be the effect or the level left; settings: time 15 day; outline: as §4
[16] = Tolerability in CD1 mouse assessed as change in water intake at 69 micromol/kg, ip administered as 3 days on and 2 days off schedule and measured after 15 days; type: toxicity, organism-based; settings: in vivo, dose 69 µmol/kg; outline: as §2
A375 (human) = assay: Inhibition of autophagy in human A375 cells expressing EGFP-LC3B assessed as accumulation of autophagosome after 24 hrs by Hoechst 33342 staining based fluorescent microscopy analysis; settings: dose 1.25-5 µM
BT-474 [17] = assay: Induction of apoptosis in human BT-474 cells assessed as increase in cleaved PARP level after 24 hrs; type: functional, cell-based; settings: dose 2.5-10 µM
Outline: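 BT-474 cells treated at a range of concentrations. Apoptosis read out as caspase activity and as cleaved PARP protein by immunoblot.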

[18] = Half life in CD1 mouse at 10 mg/kg, ip measured upto 24 hrs; type: ADME, organism-based; settings: in vivo; outline: as §5

SMILES: Fc1ccc(C2(NCc3ccc(F)c(CC4CCNCC4)c3)CCCC2)cc1
- EC50 [1]: 3610 nM
- CC50 [2]: 1140 nM
- inhibition (Mus musculus): Active
- Activity [3]: Non-Toxic
- half-life [4]: > 1 h
- CC50 [5]: 1090 nM
- inhibition (HEK293): inactive
- remaining at 2 h [6]: 95%
- CC50 (HepG2): 1490 nM
- Activity [7]: Non-Toxic
- inhibition in vivo at 30 mg/kg (A-375 [8]): 55%
- solubility kinetic at 24 h, 250 µM [9]: > 250 µM
- Activity [10]: Non-Toxic
- CC50 (MDA-MB-231): 2970 nM
- CC50 (BT-474 [11]): 2310 nM
- Stability [12]: 89%
- CC50 (Capan-2): 6860 nM
- Vd [13]: 106.07 L/kg
- CC50 (HCT-116): 4560 nM
- Activity [14]: Non-Toxic
- Activity (A-375 [15]): 60%
- Activity [16]: Non-Toxic
- inhibition (A375 (human)): Dose-Dependent Effect
- Activity (BT-474 [17]): Dose-Dependent Effect
- t1/2 [18]: 9.67 h
